This is a sample that favours compounds with a hit; in the whole collection about 5.4% have one here.
CSC inhib – blocks cancer stem cells; cancer stem cell-like cells viability, luminescence; 1.1% of 300,000 active; inhibition, % at 7.5 µM; in the data active = inhibition above about 75%; inconclusive = no clear call, values can overlap the other calls; tested in HMLE shEcad cells
Mdm2-MdmX inh – inhibitors of human Mdm2/MdmX interaction. AID 485346. inhibition, % at 8 µM. SaOS-2 split-luciferase Mdm2/MdmX complementation, luminescence. O15151+Q00987. 3% of 330,000 active;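 active = inhibition of at least 50% at 8 µM in the primary screen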
T cruzi repl – blocks replication of Trypanosoma cruzi | T. cruzi beta-gal in NIH3T3, luminescence, 90 h | inhibition, % (no concentration beside the values) | 1.4% of 300,000 active;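 active = mean inhibition across valid replicates above about 55%, limit read from the data; inconclusive = mean below that limit but half or more replicates reach it; inactive = mean below it, under half of replicates reach it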;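 note: signal also drops with host cell toxicity which is not excluded here; higher percent means less beta-gal luminescence so fewer parasites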
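compound dosing = single 50 nL compound addition per well in DMSO | material = NIH/3T3 host cells with β-galactosidase reporter T. cruzi | input = 5,000 host fibroblasts per well | timing = ≥90 h infection period, 3 h prior cell attachment | read-out basis = percent inhibition of parasite-derived β-gal signal | detection = GalScreen β-gal luminescence, detergent lysis, 60 min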
SKKanGAS inh – SKKanGAS growth inhibition; 1.3% of 300,000 active; S. pyogenes SKKanGAS, kanamycin growth, BacTiter-Glo, 6 h; inhibition, % at 7.5 µM;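 active = mean replicate score, as percent of positive control median, at least 50; inconclusive = mean below 50 but one replicate at or above 50; inactive = mean and every replicate below 50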;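 note: strain carries kanamycin resistance gene driven by streptokinase promoter and grows in 40 µg/ml kanamycin; loss of luminescence reflects streptokinase promoter inhibition or plain growth inhibition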
aSyn 5UTR inh – 5' untranslated region of α-synuclein, MLPCN primary screen | 0.82% of 300,000 active | alpha-synuclein 5'UTR reporter, inhibitor activity | inhibition, % (tested at 7.5 µM) | AID 1813; in the data active = inhibition above about 60%; inconclusive = no clear call, values can overlap the other calls;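 note: H4 neuroglioblastoma cells stably carrying SNCA 5'UTR luciferase fusion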
Mdm2-MdmX conf – human Mdm2/MdmX binding inhibition, confirmed. inhibition, % at 8 µM. luminescent assay. shares compounds with Mdm2-MdmX inh. 55% of 10,000 active. AID 489028; in the data active = inhibition above about 40%
Full FLuc ctr – inhibits full-length luciferase, flagging false Mdm2/MdmX hits. shares compounds with Mdm2-MdmX inh. SaOS-2 full-length luciferase counterscreen, luminescence. inhibition, % at 8 µM. 77% of 6,200 active;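 active = mean inhibition at 8 µM reaching about 37%, which flags the compound as non-specific, limit read from the data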;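 note: p53-null SaOS-2 cells with luciferase driven by a doxycycline-inducible promoter; compound on cells about two nights before reading with doxycycline added after day one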
Hits are given with their value; - = inactive; ? = inconclusive; . = no result shown.

SMILES	CSC inhib	Mdm2-MdmX inh	T cruzi repl	SKKanGAS inh	aSyn 5UTR inh	Mdm2-MdmX conf	others
CC(=O)Nc1ccc(NC(=O)c2ccc(NC(=O)c3ccccc3)cc2)cc1	-	62.4	-	-	-	-
O=C(Nc1ccc(NC(=O)c2ccc(Cl)cc2Cl)cc1)c1cccs1	-	71.7	-	-	-	-
Cn1nnnc1Sc1ncnc2scc(-c3ccc([N+](=O)[O-])cc3)c12	-	98.9	.	.	.	99.5	Full FLuc ctr=50.3
Cc1cc2nccc(-c3ccc(OCCCF)cc3)n2n1	-	-	-	-	-	.
Cc1ccc(N(C(=O)Cn2nnc(-c3ccc(C)o3)n2)C(C(=O)NC2CCCC2)c2ccncc2)cc1 (configuration not stated)	.	55	-	-	-	-
CCOC(=O)C1(CC)Oc2ccccc2C(c2ccc(OC)cc2)=C1C(=O)OC (configuration not stated)	.	-	.	.	.	.
C/C(=N\NC(=O)C(c1ccccc1)c1ccccc1)c1ccc(O)cc1	-	-	-	-	-	.
COC(=O)Cc1nnc(SCC(=O)Nc2ccccc2)c2ccccc12	-	-	-	-	-	.
C=CCCC(=O)Nc1nc(C)c(-c2csc(Nc3cc(OC)ccc3OC)n2)s1	?	65.7	-	-	-	60.0	Full FLuc ctr=45.8
C=CCc1cc(Cl)ccc1OCCCNCCO	.	-	-	-	-	.
CC1=NOC(=O)/C1=C\c1ccc(-c2ccc(Cl)c(C(=O)O)c2)o1	.	-	-	-	-	.
C(=N\Nc1nc2ccccc2[nH]1)/c1cccs1	-	-	-	-	-	.
Cc1cc(NC(=O)CSCC(=O)Nc2cc(Cl)ccc2N2CCN(C)CC2)no1	-	-	.	.	.	.
O=C(CSc1nccc(=O)[nH]1)N1CCN(c2ccccc2)CC1	-	-	-	-	-	.
O=C(c1ccc(Cl)cc1)C(CN1CCCCC1)c1ccccc1 (configuration not stated)	95	94	-	-	-	55	Full FLuc ctr=42
COc1cc(CNCCc2ccccc2)cc(Cl)c1OCc1ccccc1	?	78	-	-	-	-
COc1ccc(-c2nc3ccc(C)cn3c2NCc2ccccc2)cc1SC1CCCCC1	-	53	63	-	-	-
Cc1nc(-c2cccc(NC(=O)c3cccc(S(=O)(=O)N4CCCC4)c3)c2)cs1	-	-	.	.	.	.
COc1ccc(NC(=O)C(=O)NCCC2CCCCN2S(=O)(=O)c2ccccc2)cc1 (configuration not stated)	-	55.1	-	-	-	78.7	Full FLuc ctr=56.1
CCC(=O)N1CCc2cc(S(=O)(=O)N3CCN(c4ccccc4)CC3)ccc21	-	54.9	-	-	-	-
CC1CCN(Cc2c(C(=O)N/N=C/c3cc(Cl)ccc3O)nnn2-c2nonc2N)CC1	.	79	61	66	62	84	Full FLuc ctr=-
CSc1ccc(C2C(C(=O)c3ccco3)=C(O)C(=O)N2c2nnc(SC)s2)cc1 (configuration not stated)	-	-	-	-	-	.
CN1c2ccccc2C(C)(C)C12CC(c1cccc(S(=O)(=O)N3CCCC3)c1)=NO2 (configuration not stated)	-	69	-	-	-	65	Full FLuc ctr=106
Cc1ccc2cccc(NS(=O)(=O)c3ccccc3)c2n1	-	84	-	55	-	95	Full FLuc ctr=-
COc1cc(Cl)c(C)cc1Nc1ncccn1	-	-	-	-	-	.
SMILES	CSC inhib	Mdm2-MdmX inh	T cruzi repl	SKKanGAS inh	aSyn 5UTR inh	Mdm2-MdmX conf	others
Cc1ccc2nc(NC(=O)C3CCN(S(=O)(=O)c4cccc5nsnc45)CC3)sc2c1	-	55	?	-	-	-
CCOC(=O)c1cn2nc(Oc3ccc(C#N)cc3)ccc2n1	-	-	-	-	-	.
Cc1ccc(C)c(Oc2ncnc(N)c2[N+](=O)[O-])c1	-	-	-	-	-	.
CCOP(=O)(c1ccccc1)C(O)c1ccc(Br)cc1 (configuration not stated)	-	-	-	-	-	.
CCOC(=O)c1sc(N2C(=O)C(O)=C(C(=O)c3ccco3)C2c2ccc([N+](=O)[O-])cc2)nc1C (configuration not stated)	-	-	-	-	-	.
CC(C)Oc1ccc(/C(O)=C2/C(=O)C(=O)N(CCN3CCNCC3)C2c2cccc([N+](=O)[O-])c2)cc1 (configuration not stated)	-	-	-	-	-	.
C/C(=C\[C@@H](NP(=O)(c1ccccc1)c1ccccc1)c1ccccc1)CO[Si](c1ccccc1)(c1ccccc1)C(C)(C)C	-	75.6	-	-	-	-
Nc1nc(Cl)nc2c1ncn2[C@H]1C[C@H](O)[C@@H](CO)O1	76	87	-	-	84	74	Full FLuc ctr=-
CCOc1ccc(S(=O)(=O)n2cc(-c3ccccc3)c(N)n2)cc1	-	-	-	-	-	.
C/C(CC(=O)NCc1ccc(F)cc1)=N\NC(N)=S	-	-	-	-	-	.
O=C(N[C@@H](Cc1ccccc1)C(=O)OCc1ccccc1)c1nc[nH]c1C(=O)N1CCN(c2ccccc2)CC1	-	65	-	-	-	-
CCSc1nc2ccccc2n1CC(N)=O	-	-	-	-	-	.
CC[C@H](C)[C@H]1O[C@]2(CC[C@@H]1C)C[C@@H]1C[C@@H](CC=C(C)[C@@H](O[C@H]3C[C@H](OC)[C@@H](O[C@H]4C[C@H](OC)[C@@H](O)[C@H](C)O4)[C@H](C)O3)[C@@H](C)C=CC=C3CO[C@@H]4[C@H](O)C(C)=C[C@@H](C(=O)O1)[C@]34O)O2	103	100	.	.	.	-
CN(C)C/C=C/C(=O)Nc1cccc(-c2c[nH]c3ncnc(Oc4ccc(NC(=O)CC(=O)Nc5ccc(F)cc5)cc4F)c23)c1	.	68	.	.	.	-
C/C(=N\NC(=O)c1nnn(-c2nonc2N)c1CN1CCc2ccccc21)c1ccccc1O	91	69	-	-	75	67	Full FLuc ctr=-
CCCCCN=C(N)N/N=C/c1c[nH]c2ccc(OC)cc12	119	99	-	-	108	98	Full FLuc ctr=-
CCn1c(/C=C/Nc2ccccc2)[n+](CC)c2cc(Cl)c(Cl)cc21	-	97.5	-	-	-	-
O=C1Nc2ccccc2O/C1=C\c1c(F)cccc1Cl	-	60	-	-	-	42	Full FLuc ctr=60
O=C(Nc1cccc(-c2cnc3ccccc3n2)c1)c1ccc(Cl)cc1	-	-	-	-	-	.
Cn1c(COc2ccccc2O)[n+](C)c2ccccc21	-	-	-	-	-	.
O=c1c([N+](=O)[O-])c(N2CCCCCC2)c2ccccc2n1-c1ccccc1	-	-	-	-	-	.
Cc1nc2c(-c3ccc(Cl)cc3)c(C)[nH]n2c(=O)c1Cc1ccccc1	-	52.5	63.5	98.9	77.8	60.5	Full FLuc ctr=54.9
COC(=O)c1cc2sccc2n1Cc1nc(-c2ccc(OC)cc2)oc1C	-	68	-	-	-	-
COCCN(Cc1ccccc1)C(=O)c1cc(-c2ccc(OC)c(OC)c2)nc2ccccc12	-	-	-	-	-	.
O=C(c1cccc(COc2cccc3ccccc23)c1)N1CCCC1	-	50.1	-	-	-	-
CC(=O)Nc1cccc(NC(=O)CS(=O)(=O)c2cn(CC(=O)N(C(C)C)C(C)C)c3ccccc23)c1	-	-	-	-	-	.
O=C1c2cccc3cc([N+](=O)[O-])cc(c23)C(=O)N1CCN1CCCC1	.	90	56	-	98	96	Full FLuc ctr=53
COc1ccccc1CN1CC(C(=O)NCc2nccn2C)CCC1=O (configuration not stated)	-	-	-	-	-	.
Fc1ccc(/C=N/NC(=S)Nc2ccc(Cl)cc2Cl)cc1	-	85.0	-	-	-	66.0	Full FLuc ctr=57.9

Assay outcomes deposited in PubChem by several laboratories.
